From ChEMBL document CHEMBL5303300, “EUbOPEN Chemogenomics Library - Multiplex” (2023)
“And” between values parts separate entries of the source, which are not always exact repeats. Equal values may be shown once.

Tested on: Fibroblast
Test: Multiplex assay against human fibroblast
Format: toxicity, cell-based
Conditions: number of replicates 2
Method in brief: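 Four dyes were applied at seeding to live cells: Hoechst33342, BioTracker Green Microtubule Cytoskeleton Dye, MitoTracker Red and Annexin V Alexa Fluor 680. Imaging after compound addition used a CQ1 microscope at 37°C and 5% CO2. CellPathfinder machine-learning gating then sorted cells into Hoechst high-intensity objects or normal cells, normal cells into healthy, pyknosed or fragmented nuclei, and pyknosed cells into mitotic or apoptotic, with tubulin, mitochondrial-mass and membrane-permeability phenotypes given as per cents of healthy-nucleus cells.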

[1] = 12 h, 1 µM, compound concentration 1 uM
[2] = 12 h, 10 µM, compound concentration 10 uM
[3] = 24 h, 1 µM, compound concentration 1 uM
[4] = 24 h, 10 µM, compound concentration 10 uM
[5] = 48 h, 1 µM, compound concentration 1 uM
[6] = 48 h, 10 µM, compound concentration 10 uM

CC(C)N(CCCCOCC(=O)NS(C)(=O)=O)c1cnc(-c2ccccc2)c(-c2ccccc2)n1 [SELEXIPAG]
Population Apoptotic (%) [1]: 54% and 38% | Population Fragmented Nuclei (%) [1]: 4% and 10% | Population Healthy Nuclei (%) [1]: 77% and 72% | Population Hoechst High Intensity Objects (%) [1]: 0% | Population Membrane Permeable-Phenotype (%) [1]: 4% | Population Mitochondria Different-Phenotype (%) [1]: 2% and 0% | Population Mitotic Cells (%) [1]: 45% and 61% | Population Normal (%) [1]: 100% | Population Pyknosed Nuclei (%) [1]: 18% and 16% | Population Tubulin-Different-Phenotype (%) [1]: 10% and 11% | Total Cell Count [1]: 168 and 186 | Population Apoptotic (%) [2]: 56% and 54% | Population Fragmented Nuclei (%) [2]: 7% and 14% | Population Healthy Nuclei (%) [2]: 61% and 63% | Population Hoechst High Intensity Objects (%) [2]: 0% | Population Membrane Permeable-Phenotype (%) [2]: 0% and 6% | Population Mitochondria Different-Phenotype (%) [2]: 1% | Population Mitotic Cells (%) [2]: 43% and 45% | Population Normal (%) [2]: 100% and 99% | Population Pyknosed Nuclei (%) [2]: 31% and 21% | Population Tubulin-Different-Phenotype (%) [2]: 2% and 10% | Total Cell Count [2]: 148 and 221 | Population Apoptotic (%) [3]: 58% and 50% | Population Fragmented Nuclei (%) [3]: 8% and 14% | Population Healthy Nuclei (%) [3]: 75% and 65% | Population Hoechst High Intensity Objects (%) [3]: 0% | Population Membrane Permeable-Phenotype (%) [3]: 6% and 4% | Population Mitochondria Different-Phenotype (%) [3]: 0% | Population Mitotic Cells (%) [3]: 41% and 50% | Population Normal (%) [3]: 99% and 100% | Population Pyknosed Nuclei (%) [3]: 16% and 20% | Population Tubulin-Different-Phenotype (%) [3]: 7% and 8% | Total Cell Count [3]: 175 and 190 | Population Apoptotic (%) [4]: 56% and 50% | Population Fragmented Nuclei (%) [4]: 6% and 13% | Population Healthy Nuclei (%) [4]: 63% and 65% | Population Hoechst High Intensity Objects (%) [4]: 0% | Population Membrane Permeable-Phenotype (%) [4]: 2% and 6% | Population Mitochondria Different-Phenotype (%) [4]: 1% | Population Mitotic Cells (%) [4]: 43% and 50% | Population Normal (%) [4]: 100% and 99% | Population Pyknosed Nuclei (%) [4]: 30% and 21% | Population Tubulin-Different-Phenotype (%) [4]: 6% and 8% | Total Cell Count [4]: 152 and 221 | Population Apoptotic (%) [5]: 80% and 40% | Population Fragmented Nuclei (%) [5]: 8% and 11% | Population Healthy Nuclei (%) [5]: 79% and 75% | Population Hoechst High Intensity Objects (%) [5]: 0% | Population Membrane Permeable-Phenotype (%) [5]: 4% and 6% | Population Mitochondria Different-Phenotype (%) [5]: 0% | Population Mitotic Cells (%) [5]: 20% and 60% | Population Normal (%) [5]: 99% | Population Pyknosed Nuclei (%) [5]: 11% and 12% | Population Tubulin-Different-Phenotype (%) [5]: 4% and 3% | Total Cell Count [5]: 169 and 204 | Population Apoptotic (%) [6]: 90% and 59% | Population Fragmented Nuclei (%) [6]: 8% and 11% | Population Healthy Nuclei (%) [6]: 71% and 68% | Population Hoechst High Intensity Objects (%) [6]: 0% | Population Membrane Permeable-Phenotype (%) [6]: 0% and 4% | Population Mitochondria Different-Phenotype (%) [6]: 0% | Population Normal (%) [6]: 100% | Population Pyknosed Nuclei (%) [6]: 19% | Population Tubulin-Different-Phenotype (%) [6]: 3% and 7% | Total Cell Count [6]: 151 and 212
